Screening results as filed in PubChem.
Compounds with a hit are over-represented: about 3.2% of the library has one in this group of screens.
PLK1 kinase inh: PLK1 (human) kinase inhibition. P53350. recombinant PLK1 kinase, TR-FRET peptide phosphorylation. inhibition, % at 10 µM. 97,000 compounds, 0.53% hits. AID 619;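 active = inhibition of 50% or more in the single-concentration screen; inactive = inhibition below 50%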;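 note: 0% = DMSO max control and 100% = H-89 dihydrochloride min control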
Rev-RRE block: inhibitors of HIV-1 Rev-RRE RNA interaction; AID 704; Rev peptide-RRE RNA binding, FRET; 97,000 compounds, 0.79% hits; inhibition, % at 8 µM;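 active = inhibition above the screen-wide mean plus 3 SD, cut at about 35% in these data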;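 note: 0% = median DMSO wells and 100% = median Neomycin B control wells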
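Test system: Cy5-tagged RRE RNA duplex with fluorescein-tagged Rev peptide | Read-out: % inhibition of FRET ratio versus controls | Probe or stimulus: Labelled Rev peptide | Incubation: 5 min RNA-compound premix plus 15 min binding step, 25 °C | Technique: FRET fluorescence readout | Benchmarks: DMSO low control, neomycin B high control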
DAT uptake mod: changed human dopamine transporter uptake under cocaine IC80. Q01959. LLC-PK1 hDAT cells, [14C]-dopamine uptake with cocaine IC80; actives deviate in either direction. B-score at 10 µM. 110,000 compounds, 1.3% hits. AID 449768;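 active = Z score or B-score, a plate-position-corrected score, falls beyond the plate's 99.7% confidence bounds, in either direction; inactive = both scores lie inside the 99.7% bounds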;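 note: scored against the spread of the other compound wells on the same plate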
EphB4 antag: blocks human EphB4 binding to ephrin-B2; P54760; EphB4 LBD / TNYL-RAW-Alexa532 peptide, fluorescence polarization; inhibition, % at 7 µM; 97,000 compounds, 0.15% hits;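 active = inhibition above the screen-wide mean inhibition plus 3 SD, cut at about 15% in these data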;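 note: 0% = DMSO wells and 100% = excess unlabeled TNYL-RAW peptide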
Target sequence (P54760 whole entry, looked up, the tested form may be a part): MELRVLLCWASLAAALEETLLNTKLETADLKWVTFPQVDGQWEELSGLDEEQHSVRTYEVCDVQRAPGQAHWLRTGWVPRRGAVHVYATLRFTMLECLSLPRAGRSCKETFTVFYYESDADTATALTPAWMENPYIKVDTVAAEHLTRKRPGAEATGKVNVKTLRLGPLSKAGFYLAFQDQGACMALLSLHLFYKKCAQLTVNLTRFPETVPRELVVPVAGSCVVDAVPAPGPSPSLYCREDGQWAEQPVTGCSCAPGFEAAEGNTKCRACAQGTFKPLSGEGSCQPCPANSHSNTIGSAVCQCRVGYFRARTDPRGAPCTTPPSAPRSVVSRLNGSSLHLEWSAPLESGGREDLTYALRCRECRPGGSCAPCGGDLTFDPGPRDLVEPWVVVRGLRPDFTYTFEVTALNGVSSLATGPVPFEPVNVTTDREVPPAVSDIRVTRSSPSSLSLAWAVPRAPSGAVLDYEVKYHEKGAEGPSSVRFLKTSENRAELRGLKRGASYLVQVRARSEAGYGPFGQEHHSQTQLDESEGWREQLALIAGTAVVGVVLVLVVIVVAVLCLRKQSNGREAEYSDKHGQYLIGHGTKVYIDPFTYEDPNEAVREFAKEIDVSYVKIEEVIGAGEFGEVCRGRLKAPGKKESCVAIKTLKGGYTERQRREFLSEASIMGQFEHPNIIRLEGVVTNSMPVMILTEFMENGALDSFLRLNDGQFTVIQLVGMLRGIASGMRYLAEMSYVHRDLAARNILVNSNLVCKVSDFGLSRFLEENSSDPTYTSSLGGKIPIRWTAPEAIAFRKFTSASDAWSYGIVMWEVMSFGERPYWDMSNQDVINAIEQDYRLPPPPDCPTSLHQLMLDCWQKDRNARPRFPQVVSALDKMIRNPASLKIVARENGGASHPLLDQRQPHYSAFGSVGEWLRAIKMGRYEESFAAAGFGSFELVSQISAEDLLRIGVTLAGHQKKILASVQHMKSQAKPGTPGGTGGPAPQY
PLK1 PBD inh: blocks phosphopeptide binding to human Plk1 polo box domain; Plk1 PBD phosphopeptide binding, fluorescence polarization; inhibition, %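 (tested at about 20 µM)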; 97,000 compounds, 0.13% hits; AID 693; in the data active = inhibition above about 34%, passing the limit was not always enough
FAK blocker: inhibitors of human focal adhesion kinase | inhibition, %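 (tested at 7 µM)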 | AID 727 | 97,000 compounds, 0.84% hits | biochemical FAK kinase activity assay; in the data active = inhibition above about 19%;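 note: 0% = DMSO and 100% = reference compound high control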
The depositor's hits bear a star; [ ] = dose if it differs, or a comment.

N#Cc1c(-c2ccc3c(c2)OCO3)ccn2nc(-c3cccc(C(F)(F)F)c3)nc12 was read as PLK1 kinase inh -19.1, Rev-RRE block 8.1, DAT uptake mod -0.363, EphB4 antag -5.7, PLK1 PBD inh 15.7 and FAK blocker -3.8.
For O=C(Oc1cccc(NC(=O)c2ccco2)c1)c1cccc(S(=O)(=O)N2CCCCC2)c1 the results were PLK1 kinase inh -12.9, Rev-RRE block 14.3, DAT uptake mod -7.9*, EphB4 antag 0.9, PLK1 PBD inh -3.3 and FAK blocker 0.3.
For O=P(COCCOCP(=O)(c1ccccc1)c1ccccc1)(c1ccccc1)c1ccccc1 the results were PLK1 kinase inh -20.4, Rev-RRE block 0.1, DAT uptake mod -0.936, EphB4 antag 3.3, PLK1 PBD inh 3.7 and FAK blocker -0.7.
`CCN1CCN(c2cc(C)c3cc(NC(=O)c4ccc5c(c4)OCO5)ccc3n2)CC1` gave PLK1 kinase inh -0.1, Rev-RRE block 7.4, DAT uptake mod 0.737, EphB4 antag -0.2, PLK1 PBD inh 21.0 and FAK blocker 0.7.
Cc1sc2c(c1C)c(=O)n(-c1ccccc1)c1nnc(C)n21 was read as PLK1 kinase inh -12.7, Rev-RRE block 4.9, DAT uptake mod 0.871, EphB4 antag 3.9, PLK1 PBD inh -10.4 and FAK blocker -1.5.
Screening C/C(=N/OC(=O)c1ccc(F)cc1)c1ccc(C)cc1 returned PLK1 kinase inh -6.0, Rev-RRE block -2.9, DAT uptake mod -0.938, EphB4 antag -7.2, PLK1 PBD inh 14.0 and FAK blocker 0.7.
Screening CC1CCCCC12NC(=O)N(CC(=O)NC(=O)NCc1ccco1)C2=O (stereo unspecified) returned PLK1 kinase inh -11.0, Rev-RRE block 1.7, DAT uptake mod 0.604, EphB4 antag 3.3, PLK1 PBD inh -18.5 and FAK blocker -0.1.
For CCOC(=O)Cc1csc(NC(=O)c2ccc(Br)s2)n1 the results were PLK1 kinase inh 10.1, Rev-RRE block -0.4, DAT uptake mod 2.69*, EphB4 antag 2.4, PLK1 PBD inh -2.5 and FAK blocker 0.7.
Screening CCC(C)N1C(=O)/C(=C/c2c(NCCCOC(C)C)nc3c(C)cccn3c2=O)SC1=S (stereo unspecified) returned PLK1 kinase inh -65.5, Rev-RRE block 126.1*[fluorescence artefact?], DAT uptake mod -1.22, EphB4 antag -8.0, PLK1 PBD inh -65.1 and FAK blocker -1.2.
Screening CCOc1ccc(C2/C(=C(/O)c3ccc(OC)cc3)C(=O)C(=O)N2c2cc(C)on2)cc1OC (stereo unspecified) returned PLK1 kinase inh -15.8, Rev-RRE block 0.8, DAT uptake mod 3.6*, EphB4 antag 2.1, PLK1 PBD inh -3.1 and FAK blocker -2.8.
Screening CCOC(=O)c1c(C)c(C(=O)N2CCc3ccccc3C2)c(C)n1CC returned PLK1 kinase inh 2.2, Rev-RRE block 7.6, DAT uptake mod 2.46*, EphB4 antag 1.5, PLK1 PBD inh -15.6 and FAK blocker -1.0.
Screening CCSc1nnc(-c2sc3nnc(-c4ccccc4)c(-c4ccccc4)c3c2N)o1 returned PLK1 kinase inh -78.5, Rev-RRE block 117.0*[fluorescence artefact?], DAT uptake mod 1.58*, EphB4 antag 3.2, PLK1 PBD inh -100.2 and FAK blocker -3.4.
For C/C(Cl)=C\Cn1c(NCCc2ccccc2)nc2c1c(=O)n(C)c(=O)n2C the results were DAT uptake mod -1.12.
For Cc1csc(C(=O)O)c1-n1cccc1 the results were PLK1 kinase inh 54.5*, Rev-RRE block 0.6, DAT uptake mod -0.469, EphB4 antag -6.1, PLK1 PBD inh 28.7 and FAK blocker -1.7.
`Cc1ccc(CN=Cc2[nH]c3ccc(Br)c(Cl)c3c2O)cc1` gave PLK1 kinase inh -16.4, Rev-RRE block 115.6*[fluorescence artefact?], DAT uptake mod -0.554, EphB4 antag -1.1, PLK1 PBD inh -107.5 and FAK blocker 1.4.
For CCOc1ccccc1C1C(C(=O)OC)=C(N)OC2=C1C(=O)CCC2 (stereo unspecified) the results were DAT uptake mod -0.589.
`CCC1CCCCN1c1ccc([N+](=O)[O-])cc1/C=N/NC(=O)Cn1c2ccccc2c(=O)c2ccccc21` (stereo unspecified) gave PLK1 kinase inh -8.4, Rev-RRE block 6.3, DAT uptake mod 0.621, EphB4 antag 3.2, PLK1 PBD inh 13.1 and FAK blocker 0.2.
Screening CCOC(=O)C1CCCN(C(=O)c2cc3c(=O)n4cccc(C)c4nc3n2C)C1 (stereo unspecified) returned PLK1 kinase inh -7.0, Rev-RRE block 0.3, EphB4 antag 0.9, PLK1 PBD inh 6.1 and FAK blocker 3.5.
`CCCSc1nc2sc3c(c2c(=O)[nH]1)CCN(Cc1ccccc1)C3` gave PLK1 kinase inh -23.1, Rev-RRE block 92.4*[fluorescence artefact?], DAT uptake mod 0.574, EphB4 antag 2.5, PLK1 PBD inh -75.9 and FAK blocker 4.7.
`Cc1nc(-c2cccc(NS(=O)(=O)c3cccc4ccccc34)c2)cs1` gave PLK1 kinase inh -31.2, Rev-RRE block 13.0, DAT uptake mod 3.5*, EphB4 antag 1.5, PLK1 PBD inh -2.5 and FAK blocker 0.3.
`CCOc1ccc(N=C2NC(=O)S/C2=C\c2ccc(N(C)C)cc2)cc1` gave PLK1 kinase inh -19.5, Rev-RRE block 118.2*[fluorescence artefact?], EphB4 antag -13.4, PLK1 PBD inh -17.6 and FAK blocker 18.6.
`CCCCc1ccc(NS(=O)(=O)c2cccs2)cc1` gave PLK1 kinase inh -6.8, Rev-RRE block 16.8, DAT uptake mod 1.73, EphB4 antag 6.2, PLK1 PBD inh 5.5 and FAK blocker 8.4.
CC12CC(c3ccccc3O1)N(C(=O)c1ccco1)C(=S)N2c1ccc(F)cc1 (stereo unspecified) was read as PLK1 kinase inh -4.7, Rev-RRE block 6.8, DAT uptake mod -1.46, EphB4 antag -3.1, PLK1 PBD inh 7.9 and FAK blocker -3.9.
Screening Cc1ccc(S(=O)(=O)Nc2ccnc3ccccc23)cc1 returned PLK1 kinase inh -1.9, Rev-RRE block 4.5, DAT uptake mod -8*, EphB4 antag -6.1, PLK1 PBD inh 7.1 and FAK blocker 1.7.
Cc1ccc(C2C(C#N)=C(N)SC(N)=C2C#N)cc1 was read as PLK1 kinase inh -12.4, Rev-RRE block 58.5*, EphB4 antag -4.6, PLK1 PBD inh -27.1 and FAK blocker -3.5.
`O=C(Nc1ccccc1)c1ccc(NCc2cccnc2)c(S(=O)(=O)N2CCOCC2)c1` gave PLK1 kinase inh -3.6, Rev-RRE block 10.9, DAT uptake mod -7.95*, EphB4 antag 6.7, PLK1 PBD inh -0.8 and FAK blocker -1.5.
O=C(Cn1c(O)c(/C=C2\C=Nc3ccccc32)sc1=O)Nc1ccc2c(c1)OCO2 was read as PLK1 kinase inh -6.4, Rev-RRE block 14.5, DAT uptake mod -0.865, EphB4 antag 2.0, PLK1 PBD inh 22.6 and FAK blocker -5.1.
CCCCOC(=O)c1ccc(NC(=O)Nc2ccc(OC)c(OC)c2)cc1 was read as PLK1 kinase inh -8.7, Rev-RRE block 4.2, DAT uptake mod 0.75, EphB4 antag 1.3, PLK1 PBD inh -15.3 and FAK blocker 2.0.
`O=C(c1cccn2c(=O)c3cc(Cl)ccc3nc12)N1CCN(Cc2ccc3c(c2)OCO3)CC1` gave PLK1 kinase inh 8.3, Rev-RRE block 2.3, EphB4 antag 1.5, PLK1 PBD inh -25.2 and FAK blocker 13.6.
